# MEKK2mut PB1 HTS – signal of MEK5 binding to mutant human MEKK2 PB1 domain; bead flow cytometry, Alexa488-MEK5 binding to MEKK2 mutant; percent response, % at 10 µM; hit rate 0.35% among 290,000; AID 1530; in the data active = percent response above about 24%, passing the limit was not always enough
# Hep lipid drop – hepatic lipid droplet formation modulation; AML12 mouse hepatocytes, oleate lipid droplets, BODIPY imaging; inhibition, % at 6.5 µM; hit rate 0.4% among 240,000; AID 1656;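 active = lipid droplet intensity inhibited by at least 50%, with more than 500 cells counted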
#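 System: AML12 hepatocytes (mouse). Probe or stimulus: oleic acid at 100 µM to induce lipid droplet formation. Times: overnight treatment with compound plus oleate. Detection: Image-based BODIPY and DAPI two-channel analysis. Evaluation: percent inhibition of filter-corrected integrated lipid droplet intensity per well.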
# MEKK2 WT-MEK5 – raises or lowers MEK5 binding to wildtype human MEKK2 PB1 domain; hit rate 1.1% among 290,000; binding response (% of control), % at 10 µM; Q9Y2U5; bead flow cytometry, Alexa488-MEK5 binding to MEKK2 WT; actives lie on both sides; in the data active = binding response below about 67% or above about 130%
# MEKK3 PB1 HTS – MEKK3-MEK5 PB1 interaction, increase or decrease; binding response (% of control), % at 10 µM; Q99759; hit rate 1.4% among 290,000; AID 1529; bead-based flow cytometry, Alexa488-MEK5 binding to MEKK3; actives lie on both sides; 0 = blocked by unlabeled MEK5, 100 = vehicle;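 active = binding response more than 3 SD above or below the average of its plate-row segment, actives on both sides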;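 also: Alexa488 bead fluorescence after subtracting the streptavidin-only scavenger bead signal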
# Target sequence (Q99759 whole entry, looked up): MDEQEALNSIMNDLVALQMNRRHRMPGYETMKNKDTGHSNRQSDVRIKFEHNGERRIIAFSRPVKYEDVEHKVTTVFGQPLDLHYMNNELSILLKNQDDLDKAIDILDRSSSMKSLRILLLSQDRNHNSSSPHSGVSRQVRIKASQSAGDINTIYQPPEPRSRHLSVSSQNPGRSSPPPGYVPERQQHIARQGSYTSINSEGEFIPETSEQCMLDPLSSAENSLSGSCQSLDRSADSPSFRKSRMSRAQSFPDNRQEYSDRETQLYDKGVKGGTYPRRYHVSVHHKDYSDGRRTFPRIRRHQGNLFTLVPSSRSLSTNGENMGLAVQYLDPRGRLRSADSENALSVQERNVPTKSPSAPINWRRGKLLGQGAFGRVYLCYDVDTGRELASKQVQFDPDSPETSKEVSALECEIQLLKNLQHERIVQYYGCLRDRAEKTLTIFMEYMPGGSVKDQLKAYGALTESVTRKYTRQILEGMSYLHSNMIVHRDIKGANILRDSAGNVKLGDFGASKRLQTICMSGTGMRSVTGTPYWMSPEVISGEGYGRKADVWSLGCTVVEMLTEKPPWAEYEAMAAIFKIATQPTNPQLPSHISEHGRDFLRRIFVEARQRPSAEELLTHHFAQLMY
# Lipid drop inh – hepatic lipid droplet formation inhibition, confirmed | inhibition, % at 5.2 µM | AML12 mouse hepatocytes, BODIPY lipid droplet imaging; droplets induced with 100 µM oleic acid | shares compounds with Hep lipid drop | hit rate 65% among 870;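 active = inhibition of lipid droplet metric at least 50%, with more than 300 cells in each of four replicates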;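 also: plate controls were DMSO with oleic acid for no effect and 5 µM Triacsin-C for full effect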
# AML12 tox img – counter-screen for cytotoxicity in AML12 mouse hepatocytes; hit rate 3% among 870; AID 463200; z-score at 5 µM; DAPI nuclear morphology cytotoxicity imaging; active compounds read high; cells fed 100 µM oleate overnight; shares compounds with Hep lipid drop; in the data active = z-score above about 6.3;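 also: compound exposure lasted overnight at 37 °C before fixation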
# AML12 tox ATP – confirmation of cytotoxicity in AML12 mouse hepatocytes; shares compounds with Hep lipid drop; AID 463219; 530 tested, under 10 active; cytotoxicity, % at 50 µM; AML12 mouse hepatocyte viability, ATP luminescence; cells loaded with 100 µM oleic acid;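 active = cytotoxicity above 50% in each of four replicates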;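 also: compound exposure lasted overnight at 37 °C before the ATP read; 0% = DMSO-treated cells and 100% = wells with no cells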
# * hit, by the source's call; x = no result shown. A selection: hits, their analogues and other compounds. The true share with any hit is near 2.6%.
SMILES,MEKK2mut PB1 HTS,Hep lipid drop,MEKK2 WT-MEK5,MEKK3 PB1 HTS,Lipid drop inh,AML12 tox img,others
O=C(C[n+]1ccccc1)N/N=C/c1cc(Br)cc(Br)c1O,-2,-2,107,105,x,x,
CCOc1ccc(CCNC(=O)c2ccc3ccccc3n2)cc1OCC,-12,78*,88,83,107*,-0.78,AML12 tox ATP=22
COc1cccc(CNS(=O)(=O)c2ccc(S(=O)(=O)NC3CC3)cc2)c1,2,80*,104,101,108*,0.015,AML12 tox ATP=16
CCOc1ccccc1CN1CCN(CC2=Cc3cc(OC)ccc3OC2)CC1CCO (configuration not stated),6,0,111,104,x,x,
COc1cc2c(cc1NC(=O)CSc1nc3ccc(C)cc3[nH]1)oc1ccccc12,0,52*,99,100,99*,-0.06,
COc1ccc(C)cc1NC(=O)Nc1ccc(C(=O)N2CCCC2)cc1,3,70*,104,101,95*,0.3,AML12 tox ATP=29
COc1ccc(C(C(=O)NC(C)(C)C)N(CCC(C)C)C(=O)CCC(=O)Nc2cc(C)on2)cc1 (configuration not stated),4,114*,99,98,108*,-0.014,AML12 tox ATP=10
NC(=O)c1sc2nc(-c3ccccc3)c3c(c2c1N)CCCC3,-1,23,97,100,x,x,
CCc1ccccc1NC(=O)COc1ccc(C(=S)N2CCCC2)cc1,-7,55*,93,91,38,0.095,
CCCC(=O)Nc1c2c(nc3ccccc13)N(c1ccccc1)CC2,-2,52*,96,96,44,0.44,
Cc1nn2c(N3CCOCC3)cc(C(C)(C)C)nc2c1-c1ccc(Cl)cc1,3,38,100,106,x,x,
COc1ccc(/C(C)=N/NC(=S)Nc2cc(C)ccc2C)cc1,3,-2,109,110,x,x,
COC(=O)C1C(=O)OC(C)(C)C1C(C)C(=O)c1ccc(C)cc1C (configuration not stated),0,-2,104,100,x,x,
O=C(NCc1cccs1)C1CCC(CNS(=O)(=O)c2cccs2)CC1 (configuration not stated),3,52*,105,104,47,-0.91,
C#CCOCCOCCOCCNc1nc(N2CCN(C(=O)C([C@@H](C)CC)n3cc(C(N)CO)nn3)CC2)nc(N2CCN(C(=O)[C@H](CCC(=O)O)n3cc(C(N)Cc4ccc(O)cc4)nn3)CC2)n1 (some centres not stated),3,-2,88,82,x,x,
O=C(O)CCCC(=O)Nc1ccc(Br)cc1C(=O)O,1,52*,101,100,7,0.074,
Cc1ccc(-n2nc(C)c3c(=O)[nH]c(C(F)(F)F)nc32)cc1,-2,74*,98,100,12,-0.31,
COCCNC(=S)N1CCc2cc(OC)c(OC)cc2C1COc1cc(C)cc(C)c1 (configuration not stated),7,62*,102,97,90*,0.58,AML12 tox ATP=-2
Cc1coc2cc3oc(=O)cc(C)c3cc12,-1,52*,99,101,-22,0.57,
O=C(c1c(Cl)cccc1Cl)N1CCN(c2ncccn2)CC1,4,x,103,104,x,x,
C=CCN(C(=O)c1csnn1)C(C(=O)NC1CCCCC1)c1ccccc1F (configuration not stated),8,56*,107,105,93*,-0.66,AML12 tox ATP=12
CCCn1c(CNS(=O)(=O)c2ccc(C)cc2)nc2ccccc21,10,12,109,107,x,x,
O=C(CSc1nc2ccccc2o1)Nc1nc(-c2ccccc2)c(-c2ccccc2)s1,8,60*,105,98,96*,-0.048,AML12 tox ATP=-12
COc1ccccc1NS(=O)(=O)c1ccc(N/N=C/c2c(C)nn(-c3ccccc3)c2N2CCCC2)c([N+](=O)[O-])c1,-3,100*,77,76,114*,-1,AML12 tox ATP=25
O=C(C[n+]1cc(-c2ccc(F)cc2)n2c1CCC2)Nc1nc(-c2ccc(F)cc2)cs1,2,-17,134,127,x,x,
NNC(=O)CCCCCCCCCCOCCCCO,-1,-1,99,102,x,x,
COc1ccc(C)cc1NC(=O)CCNS(=O)(=O)c1ccc2c(c1)CCC(=O)N2,-1,-10,96,98,x,x,
CCOc1ccc(CCNC(=O)CSc2cc(=O)n(C)c3ccccc23)cc1OCC,-2,98*,100,112,106*,-0.049,AML12 tox ATP=14
